Assay results: ChEMBL document CHEMBL4152216, “Syntheses and anti-pancreatic cancer activities of rakicidin A analogues” (Eur J Med Chem, 2018)

Tests used:
PANC-1 [1] = experiment: Cytotoxicity against human PANC1 cells after 72 hrs under hypoxic condition by MTT assay; format: functional, cell-based; settings: PANC-1, 72 h
In short: (§1)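 PANC-1, PATU8988T and ASPC-1 cells were grown in DMEM with 10% FBS at 37 °C and 5% CO2, then seeded at 4000 cells/well. Compounds were added at various concentrations after 6 h. Normoxic plates stayed at 37 °C, 5% CO2. Hypoxic plates went into a chamber purged 10 min with 5% CO2/1% O2/94% N2, sealed, at 37 °C. After 72 h, MTT was added for 4 h, formazan dissolved in DMSO and read at 570 nm. IC50 is the mean ± SD of three independent experiments.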

PANC-1 [2] = experiment: Cytotoxicity against human PANC1 cells after 72 hrs under normoxic condition by MTT assay; format: functional, cell-based; settings: PANC-1, 72 h; in short: as §1
PANC-1 [3] = experiment: Selectivity index, ratio of IC50 against human PANC1 cells under normoxic condition to IC50 for human PANC1 cells under hypoxic condition; format: functional
In short: (§2)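 Hypoxic selectivity index is IC50 (normoxia)/IC50 (hypoxia). Both IC50s come from the 72 h MTT assay in the same cell line, run under normoxia (37 °C, 5% CO2) or a sealed 1% O2/5% CO2/94% N2 chamber, each the mean of three independent experiments.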

ASPC1 [4] = experiment: Cytotoxicity against human Aspc-1 cells after 72 hrs under normoxic condition by MTT assay; format: functional, cell-based; settings: ASPC1, 72 h; in short: as §1
ASPC1 [5] = experiment: Cytotoxicity against human Aspc-1 cells after 72 hrs under hypoxic condition by MTT assay; format: functional, cell-based; settings: ASPC1, 72 h; in short: as §1
ASPC1 [6] = experiment: Selectivity index, ratio of IC50 against human Aspc-1 cells under normoxic condition to IC50 for human Aspc-1 cells under hypoxic condition; format: functional; in short: as §2
PaTu 8988t [7] = experiment: Cytotoxicity against human PA-TU-8988T cells after 72 hrs under normoxic condition by MTT assay; format: functional, cell-based; in short: as §1
PaTu 8988t [8] = experiment: Cytotoxicity against human PA-TU-8988T cells after 72 hrs under hypoxic condition by MTT assay; format: functional, cell-based; in short: as §1
PaTu 8988t [9] = experiment: Selectivity index, ratio of IC50 against human PA-TU-8988T cells under normoxic condition to IC50 for human PA-TU-8988T cells under hypoxic condition; format: functional; in short: as §2
PANC-1 [10] = experiment: Inhibition of cancer stem cell population of human PANC1 cells assessed as CD24+/CD44+/ESA+ cell population level at 0.15 uM after 48 hrs by flow cytometric analysis (reference value: 1.7%); format: functional; design: scale not given: the % may be the effect or the level left
[11] = target: T1, Aldehyde dehydrogenase, mitochondrial (Homo sapiens) (UniProt P05091); experiment: Inhibition of ALDH in human PANC1 cells assessed as aldefluor positive cells at 0.2 uM after 72 hrs in presence of DEAB by aldefluor assay (reference value: 0.455%); format: cell-based; design: scale not given: the % may be the effect or the level left
T1 sequence (whole entry): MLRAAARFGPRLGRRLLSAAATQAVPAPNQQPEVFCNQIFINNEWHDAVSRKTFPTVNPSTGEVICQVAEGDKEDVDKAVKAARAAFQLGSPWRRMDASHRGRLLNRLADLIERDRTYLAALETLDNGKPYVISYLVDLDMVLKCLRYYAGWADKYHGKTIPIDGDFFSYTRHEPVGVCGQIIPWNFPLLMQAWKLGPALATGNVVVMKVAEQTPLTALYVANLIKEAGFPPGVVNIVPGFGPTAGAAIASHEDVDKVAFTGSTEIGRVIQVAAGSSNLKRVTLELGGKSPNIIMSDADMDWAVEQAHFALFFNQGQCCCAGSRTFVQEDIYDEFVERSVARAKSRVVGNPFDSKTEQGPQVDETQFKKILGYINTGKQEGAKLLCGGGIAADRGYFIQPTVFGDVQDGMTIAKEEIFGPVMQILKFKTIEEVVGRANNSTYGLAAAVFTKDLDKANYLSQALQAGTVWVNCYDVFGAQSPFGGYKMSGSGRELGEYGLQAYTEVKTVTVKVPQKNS
In short: (§3)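 PANC-1 cells were seeded at 5×10^4 cells/well and exposed after 6 h to compound (0.2 µM; ADR 0.5 µM) for 72 h. Living cells were suspended in assay buffer and incubated with Aldefluor substrate for 60 min at 37 °C. A parallel sample received substrate plus the ALDH inhibitor DEAB as negative control. Readout was percentage of ALDH+ cells, mean ± SEM, n = 3.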

[12] = target: T1, Aldehyde dehydrogenase, mitochondrial (Homo sapiens); experiment: Inhibition of ALDH in human PANC1 cells assessed as aldefluor positive cells at 0.2 uM after 72 hrs by aldefluor assay (reference value: 12.5%); format: cell-based; design: scale not given: the % may be the effect or the level left; in short: as §3
PANC-1 [13] = experiment: Inhibition of tumorsphere formation in human PANC1 cells assessed as reduction in number of tumor spheres at 0.25 uM after 7 days; format: functional
In short: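 Tumorsphere formation: single-cell PANC-1 suspensions were plated in ultra-low-attachment wells at 2,000 cells/mL in Complete MammoCult medium, with compound at 0.25 µM. Tumorspheres were counted after 7 days. Three repeats, mean ± SEM.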

PANC-1 [14] = experiment: Antitumor activity against human PANC1 cells xenografted in BALB/c nude mouse assessed as reduction in tumor initiating cell frequency at 0.1 to 0.25 uM measured after 7 days; format: functional
In short: (§4)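 PANC-1 cells were treated in vitro with compound (ADR at 0.5 µM) for 48 h, collected, and injected subcutaneously at limiting cell doses into 5-week-old female BALB/c nude mice. Tumor formation rate was scored after 7 days. Tumor-initiating frequency was derived by limiting-dilution analysis with Poisson statistics against vehicle.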

Danio rerio = experiment: Toxicity in zebrafish xenografted with human PANC1 cells at 50 uM after 2 days by fluorescence microscopy; format: organism-based; settings: 48 h
PANC-1 [15] = experiment: Antitumor activity against human PANC1 cells xenografted in zebrafsh yolk assessed as tumor growth inhibition at 0.005 uM after 2 days by fluorescence microscopy; format: functional
In short: (§5)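 About 300 PANC-1 cells were microinjected into the yolk of 2 dpf wild-type AB zebrafish, which were held at 35 °C to 3 dpf. Fish were then randomized to 6-well plates, 30 per well, and dosed once with compound at 0.005–50 µM. Gemcitabine 66.7 µM served as positive control and 10% aqueous castor oil as blank. After 2 days at 35 °C, 15 fish per group were imaged by fluorescence microscopy. Inhibition (%) = (1 − S(sample)/S(blank)) × 100, mean ± SEM, n = 15.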

PANC-1 [16] = experiment: Antitumor activity against human PANC1 cells xenografted in zebrafsh yolk assessed as tumor growth inhibition at 0.05 uM after 2 days by fluorescence microscopy; format: functional; in short: as §5
PANC-1 [17] = experiment: Antitumor activity against human PANC1 cells xenografted in zebrafsh yolk assessed as tumor growth inhibition at 0.5 uM after 2 days by fluorescence microscopy; format: functional; in short: as §5
PANC-1 [18] = experiment: Antitumor activity against human PANC1 cells xenografted in zebrafsh yolk assessed as tumor growth inhibition at 5 uM after 2 days by fluorescence microscopy; format: functional; in short: as §5
PANC-1 [19] = experiment: Antitumor activity against human PANC1 cells xenografted in zebrafsh yolk assessed as tumor growth inhibition at 50 uM after 2 days by fluorescence microscopy; format: functional; in short: as §5
ASPC1 [20] = experiment: Potency index, ratio of […] for rakicidin A to IC50 for test compound for cytotoxicity against human Aspc-1 cells after 72 hrs under hypoxic condition by MTT assay; format: functional
PANC-1 [21] = experiment: Antitumor activity against human PANC1 cells xenografted in zebrafsh yolk assessed as tumor growth inhibition at 66.7 uM after 2 days by fluorescence microscopy; format: functional; in short: as §5
[22] = target: T1, Aldehyde dehydrogenase, mitochondrial (Homo sapiens); experiment: Inhibition of ALDH in human PANC1 cells assessed as aldefluor positive cells at 0.5 uM after 72 hrs in presence of DEAB by aldefluor assay (reference value: 0.455%); format: cell-based; design: scale not given: the % may be the effect or the level left; in short: as §3
[23] = target: T1, Aldehyde dehydrogenase, mitochondrial (Homo sapiens); experiment: Inhibition of ALDH in human PANC1 cells assessed as aldefluor positive cells at 0.5 uM after 72 hrs by aldefluor assay (reference value: 12.5%); format: cell-based; design: scale not given: the % may be the effect or the level left; in short: as §3
PANC-1 [24] = experiment: Increase in tumor initiating cell frequency in human PANC1 cells xenografted in BALB/c nude mouse at 0.5 uM measured after 7 days; format: cell-based; settings: in vivo, 168 h; in short: as §4

Row | Compound | IC50 (PANC-1 [1]) | IC50 (PANC-1 [2]) | Ratio IC50 (PANC-1 [3]) | IC50 (ASPC1 [4]) | IC50 (ASPC1 [5]) | Ratio IC50 (ASPC1 [6]) | IC50 (PaTu 8988t [7]) | IC50 (PaTu 8988t [8]) | Ratio IC50 (PaTu 8988t [9]) | Activity (PANC-1 [10]) | Activity (Danio rerio) | TGI (PANC-1 [15]) | TGI (PANC-1 [16]) | TGI (PANC-1 [17]) | TGI (PANC-1 [18]) | TGI (PANC-1 [19]) | also measured
1 | C=C1/C=C/C(=O)N(C)CC(=O)N[C@@H](CC(=O)NC2CC2)C(=O)O[C@@H]([C@H](C)CCCCCCCCCCCCCC)[C@H](C)C(=O)N1 | 24 nM | 130 nM | 5.25 | 270 nM | 22 nM | 12.27 | 200 nM | 24 nM | 8.3 | 0.5% | Non-Toxic | 15% | 10% | 5% | 22% | 45% | Activity [11]: 0.746%; Activity [12]: 5.84%; fold change (FC) (PANC-1 [13]): 8.7; fold change (FC) (PANC-1 [14]): 19; Ratio IC50 (ASPC1 [20]): 4
2 | Nc1ccn([C@@H]2O[C@H](CO)[C@@H](O)C2(F)F)c(=O)n1 [GEMCITABINE] | 1700 nM | 400 nM | 0.24 |  |  |  |  |  |  | 1.4% |  |  |  |  |  |  | TGI (PANC-1 [21]): 55%
3 | COc1cccc2c1C(=O)c1c(O)c3c(c(O)c1C2=O)C[C@@](O)(C(=O)CO)C[C@@H]3O[C@H]1C[C@H](N)[C@H](O)[C@H](C)O1.Cl [DOXORUBICIN HYDROCHLORIDE] | 1700 nM | 480 nM | 0.29 | 1600 nM | 2000 nM | 0.78 |  |  |  | 8.9% |  |  |  |  |  |  | Activity [22]: 0.964%; Activity [23]: 18.8%; fold change (FC) (PANC-1 [24]): 1.6
4 | C=C1/C=C/C(=O)N(C)CC(=O)NCC(=O)O[C@@H]([C@H](C)CCCCCCCCCCCCCC)[C@H](C)C(=O)N1 | 310 nM | 2480 nM | 7.93 | 4170 nM | 490 nM | 8.6 | 2470 nM | 440 nM | 5.67 |  | Non-Toxic | 14% | -2% | 6% | 26% | 47% | 
